Results collected from several papers.
Each line is one published result; the experiments were not run side by side. In brackets after ≈: the same amount, converted by molar mass.

SMILES	tested on	assay	system	setting	endpoint	value
O=c1ccc2ccc3occc3c2o1	–	tubulin polymerisation, inhibitor	–	10 µM	inhibition	57.1%
CCC1(c2ccc(N)cc2)CCC(=O)NC1=O (stereo not drawn)	MCF-10A	cell growth or viability, CCK-8	–	48 h	IC50	> 50 µM
OCCOCCN1CCN(C(c2ccccc2)c2ccc(Cl)cc2)CC1 (stereo not drawn)	human PBMC	cell migration	–	10 µM	inhibition	7%
C[C@]12CCC(=O)C(O)=C1CC[C@@H]1[C@@H]2CC[C@]2(C)C(=O)CC[C@@H]12	CAL-27	cell growth or viability	–	72 h	IC50	> 20 µM
O=C(N/N=C1\C(=O)N(Cc2ccccc2)c2ccc(Cl)cc21)c1cc2ccccc2[nH]1	MCF-10A	cell growth or viability	–	72 h	IC50	2 µM
CCCCCCC/C=C/C(=O)N1C(=O)/C(=C(/C)O)C(=O)C1Cc1ccc(O)cc1 (stereo not drawn)	Burkholderia cepacia	microbial growth	ATCC25416	–	MIC	> 200 µg/mL
CN[C@@H]1[C@H](O)[C@H](NC)[C@H]2O[C@@]3(O)C(=O)C[C@@H](C)O[C@H]3O[C@@H]2[C@H]1O	Burkholderia cepacia	microbial growth, broth dilution	ATCC25416	–	MIC	50 µg/mL (≈ 150 µM)
O=C(Oc1ccc(I)cc1)[c-]1cccc1.[Fe+2].c1cc[cH-]c1	MCF-10A	cell growth or viability, MTT	–	72 h	IC50	7 µM
CCCCCCC/C=C/C(=O)N1C(=O)/C(=C(\O)CCCC)C(=O)C1CC(C)C (stereo not drawn)	Burkholderia cepacia	microbial growth	ATCC25416	–	MIC	> 200 µg/mL
CN(c1ccccc1)S(=O)(=O)c1cc(C(=O)NCc2ccco2)ccc1Cl	human PBMC	cell migration	–	10 µM	inhibition	82%
CCCCCCC/C=C/C(=O)N1C(=O)/C(=C(\O)c2ccc(O)cc2)C(=O)C1CC(C)C (stereo not drawn)	Burkholderia cepacia	microbial growth	ATCC25416	–	MIC	100 µg/mL (≈ 234 µM)
C=C(CCC=C(C)C)[C@H]1CC[C@H]2[C@@H]3CC=C4C[C@@H](O)CC[C@]4(C)[C@H]3CC[C@]12C	Leishmania mexicana	parasite growth	–	48 h, promastigote	IC50	> 262 µM
